From ChEMBL document CHEMBL4814016, “Balancing potency and basicity by incorporating fluoropyridine moieties: Discovery of a 1-amino-3,4-dihydro-2,6-naphthyridine BACE1 inhibitor that affords robust and sustained central Aβ reduction” (Eur J Med Chem, 2021) come the findings set out here.

The target in data set [1] is T1, Beta-secretase 1 (Homo sapiens, UniProt P56817). The data set can be described thus: Inhibition of BACE1 in human SH-SY5Y cells expressing APP assessed as reduction in Abeta40 by HTRF assay. The data set is classed as cell-based. Put shortly:
(§1)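 The figures are means of at least two determinations. BACE1 activity was measured with a biochemical HTRF assay on an APP-derived peptide substrate. In the cellular assay, secreted Aβ40 from SH-SY5Y neuroblastoma cells transfected with human APP was measured by HTRF, and the IC50 derived from it.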

A short description of data set [2]: Dissociation constant, pKa of compound by capillary electrophoresis. The data set is classed as physicochemical. Put shortly: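 pKa measured by capillary electrophoresis.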
In data set [3] the target is T1, Beta-secretase 1. The data set can be described thus: Inhibition of BACE1 (unknown origin).
The target of data set [4] is T1, Beta-secretase 1. The data set can be described thus: Inhibition of BACE1 (unknown origin) by HTRF assay. Put shortly:
as §1

The target of another data set is hERG (KCNH2) (Homo sapiens, UniProt Q12809). The data set can be described thus: Inhibition of human ERG at 5 uM by automated patch clamp assay relative to control. Put shortly: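 hERG inhibition measured at 5 µM with an automated patch clamp assay.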
The next data set has as its target P-gp (MDR1, ABCB1) (Homo sapiens, UniProt P08183). Kind of data set: Substrate activity at P-gp (unknown origin) transfected in LLC-PK1 cells expressing human MDR1 gene assessed as efflux ratio. Format: ADME, cell-based.
Data set [5] can be described thus: Ratio of drug level in Cerebrospinal fluid to plasma in Beagle dog at 1 mg/kg, po measured after 24 hrs. The data set is classed as ADME, organism-based, Canis lupus familiaris, CSF/Plasma. The method, boiled down:
(§2)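 Beagle dogs, n = 3, were given 1 mg/kg orally as a suspension in 0.5% methylcellulose. Plasma and CSF drug concentrations were measured at 3, 7, 10 and 24 h. The CSF ratio is CSF concentration over unbound plasma concentration.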

The nature of data set [6]: Drug concentration in Beagle dog cerebrospinal fluid at 1 mg/kg, po measured after 10 hrs. The data set is classed as ADME, organism-based, Canis lupus familiaris. The following applies: read-out: Ct. The method, boiled down: as §2
The nature of data set [7]: AUC in Beagle dog at 1 mg/kg, po. Conditions: in vivo.
A short description of data set [8]: Plasma concentration in Beagle dog at 1 mg/kg, po measured after 7 hrs. The data set is classed as ADME, organism-based, Canis lupus familiaris. Put shortly:
as §2

A short description of data set [9]: In vivo inhibition of amyloid beta in Beagle dog cerebrospinal fluid at 1 mg/kg, po measured after 24 hrs by ELISA. Conditions: Canis lupus familiaris. The data set is classed as functional. The method, boiled down:
(§3)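 Beagle dogs, n = 3, received 1 mg/kg orally as a 0.5% methylcellulose suspension. Total Aβ in CSF was measured by ELISA at 10 and 24 h and expressed as % reduction.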

A short description of data set [10]: Fraction unbound in rat serum. Format: ADME, cell-free. Put shortly: (§4)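 Fraction unbound measured in rat and dog serum.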
Data set [11] can be described thus: Tmax in Beagle dog at 1 mg/kg, po. The following applies: in vivo.
Data set [12] can be described thus: In vivo inhibition of amyloid beta in Beagle dog cerebrospinal fluid at 1 mg/kg, po measured after 10 hrs by ELISA. Format: functional. The following applies: Canis lupus familiaris. Put shortly: as §3
A short description of data set [13]: Clearance in rat at 0.5 mg/kg, iv. The following applies: in vivo. Format: ADME, organism-based. The method, boiled down:
(§5)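 Single iv dose of 0.5 mg/kg in rats, n = 2. Total clearance and steady-state volume of distribution were taken from the plasma profile.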

Data set [14] in a line: Metabolic stability in rat liver microsomes assessed as parent compound remaining measured after 30 mins. The data set is classed as ADME, Microsome. Conditions: read-out: Stabilty. Put shortly: (§6)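 Parent compound remaining (%) measured after 30 min incubation in rat or dog liver microsomes.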
A short description of data set [15]: Metabolic stability in Beagle dog liver microsomes assessed as parent compound remaining measured after 30 mins. The data set is classed as ADME, Canis lupus familiaris, Microsome. The following applies: read-out: Stabilty. Put shortly: as §6
Data set [16] can be described thus: Volume of distribution at steady state in rat at 0.5 mg/kg, iv. The following applies: in vivo, read-out: Vdss. The data set is classed as ADME, organism-based. Put shortly: as §5
Data set [17] in a line: Drug concentration in Beagle dog cerebrospinal fluid at 1 mg/kg, po measured after 24 hrs. The data set is classed as ADME, organism-based, Canis lupus familiaris. Conditions: read-out: Ct. The method, boiled down:
as §2

Data set [18] in a line: Tmax in rat at 1 mg/kg, po. The data set is classed as ADME, organism-based. Conditions: in vivo. The method, boiled down:
(§7)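 Rats dosed orally at 1 mg/kg, n = 2. Plasma AUC, Cmax and Tmax were taken from the profile. Bioavailability was calculated against an iv dose of 0.5 mg/kg, n = 2.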

A short description of data set [19]: AUC in rat at 1 mg/kg, po. Format: ADME, organism-based. Details: dose 1 mg/kg. The following applies: in vivo. Put shortly:
as §7

Data set [20] can be described thus: Plasma concentration in Beagle dog at 1 mg/kg, po measured after 3 hrs. The data set is classed as ADME, organism-based, Canis lupus familiaris. Put shortly:
as §2

Data set [21] can be described thus: Fraction unbound in Beagle dog serum. The data set is classed as ADME, cell-free, Canis lupus familiaris. The method, boiled down:
as §4

Data set [22] is described as follows: Oral bioavailability in rat at 1 mg/kg. The data set is classed as ADME, organism-based. Conditions: in vivo. Put shortly: as §7
A short description of data set [23]: Ratio of drug level in Beagle dog cerebrospinal fluid after 10 hrs to IC50 for inhibition of BACE1 in human SH-SY5Y cells expressing APP assessed as reduction in Abeta40 by HTRF assay. Format: cell-based. The method, boiled down:
(§8)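 CSF drug concentration in dogs dosed orally at 1 mg/kg (0.5% methylcellulose suspension) at 10 and 24 h, divided by the cellular Aβ40 HTRF IC50 from SH-SY5Y cells expressing human APP.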

The nature of data set [24]: Plasma concentration in Beagle dog at 1 mg/kg, po measured after 10 hrs. Format: ADME, organism-based, Canis lupus familiaris. Put shortly: as §2
Data set [25] is described as follows: Cmax in rat at 1 mg/kg, po. Format: ADME, organism-based. Details: route oral, dose 1 mg/kg. The following applies: in vivo. The method, boiled down: as §7
Data set [26] in a line: Cmax in Beagle dog at 1 mg/kg, po. The following applies: in vivo.
A short description of data set [27]: Ratio of drug level in Beagle dog cerebrospinal fluid after 24 hrs to IC50 for inhibition of BACE1 in human SH-SY5Y cells expressing APP assessed as reduction in Abeta40 by HTRF assay. The data set is classed as cell-based. Put shortly:
as §8

Data set [28] can be described thus: Ratio of drug level in brain to plasma in rat at 0.5 mg/kg, iv. Format: ADME, organism-based. The method, boiled down: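 Rats given 0.5 mg/kg iv, n = 2. Result is the total brain-to-plasma concentration ratio (Kp).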
Data set [29] in a line: Plasma concentration in Beagle dog at 1 mg/kg, po measured after 24 hrs. The data set is classed as ADME, organism-based, Canis lupus familiaris. The method, boiled down:
as §2

Data set [30] can be described thus: Ratio of drug level in Cerebrospinal fluid to plasma in Beagle dog at 1 mg/kg, po measured after 10 hrs. Format: ADME, organism-based, Canis lupus familiaris, CSF/Plasma. The method, boiled down:
as §2

Each structure is given as a SMILES string.

T1 sequence (P56817 whole entry): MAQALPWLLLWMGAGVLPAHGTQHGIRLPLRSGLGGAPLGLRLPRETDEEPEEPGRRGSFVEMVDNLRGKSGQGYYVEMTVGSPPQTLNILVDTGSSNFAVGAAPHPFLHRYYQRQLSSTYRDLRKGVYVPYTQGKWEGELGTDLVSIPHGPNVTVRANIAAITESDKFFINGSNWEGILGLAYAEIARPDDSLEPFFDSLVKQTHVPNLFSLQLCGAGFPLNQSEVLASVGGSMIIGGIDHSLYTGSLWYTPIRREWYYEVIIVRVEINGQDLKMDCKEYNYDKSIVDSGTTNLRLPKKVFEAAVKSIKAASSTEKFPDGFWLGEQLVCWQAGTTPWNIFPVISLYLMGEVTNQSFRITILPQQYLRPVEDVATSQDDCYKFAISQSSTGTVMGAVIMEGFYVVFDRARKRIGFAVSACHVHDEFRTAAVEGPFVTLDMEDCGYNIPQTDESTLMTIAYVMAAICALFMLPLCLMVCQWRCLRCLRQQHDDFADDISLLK
Chain of hERG (KCNH2) (Q12809 whole entry): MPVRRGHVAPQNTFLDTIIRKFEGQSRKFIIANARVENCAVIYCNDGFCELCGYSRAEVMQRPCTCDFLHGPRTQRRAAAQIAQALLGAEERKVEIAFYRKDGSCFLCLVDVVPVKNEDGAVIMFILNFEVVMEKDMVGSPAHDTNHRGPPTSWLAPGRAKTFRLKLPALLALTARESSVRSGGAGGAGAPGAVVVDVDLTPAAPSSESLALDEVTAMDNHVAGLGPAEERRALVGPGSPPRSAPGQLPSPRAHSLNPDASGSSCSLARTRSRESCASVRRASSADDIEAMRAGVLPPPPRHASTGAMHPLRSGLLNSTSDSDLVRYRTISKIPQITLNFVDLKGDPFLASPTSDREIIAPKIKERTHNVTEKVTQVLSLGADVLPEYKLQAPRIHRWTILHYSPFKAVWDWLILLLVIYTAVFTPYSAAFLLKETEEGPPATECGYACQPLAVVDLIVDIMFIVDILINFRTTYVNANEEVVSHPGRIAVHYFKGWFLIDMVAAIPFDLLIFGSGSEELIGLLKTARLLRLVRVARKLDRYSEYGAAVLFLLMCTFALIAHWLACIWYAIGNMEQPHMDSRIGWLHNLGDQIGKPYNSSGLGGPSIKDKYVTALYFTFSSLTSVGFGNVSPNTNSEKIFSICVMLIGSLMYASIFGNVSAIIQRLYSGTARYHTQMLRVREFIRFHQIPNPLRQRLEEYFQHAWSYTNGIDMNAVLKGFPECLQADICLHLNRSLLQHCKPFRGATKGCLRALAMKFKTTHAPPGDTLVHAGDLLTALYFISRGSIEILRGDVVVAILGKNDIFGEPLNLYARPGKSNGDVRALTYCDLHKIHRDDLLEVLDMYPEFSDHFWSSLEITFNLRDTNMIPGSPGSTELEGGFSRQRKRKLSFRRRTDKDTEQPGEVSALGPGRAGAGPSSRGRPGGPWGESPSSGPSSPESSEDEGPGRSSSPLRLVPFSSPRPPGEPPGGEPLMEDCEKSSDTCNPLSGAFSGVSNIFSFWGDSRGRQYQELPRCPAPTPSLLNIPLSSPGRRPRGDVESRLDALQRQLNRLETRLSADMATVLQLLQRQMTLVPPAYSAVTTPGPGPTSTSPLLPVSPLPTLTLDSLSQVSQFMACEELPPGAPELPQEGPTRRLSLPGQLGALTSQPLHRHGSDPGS
Chain of P-gp (MDR1, ABCB1) (P08183 whole entry): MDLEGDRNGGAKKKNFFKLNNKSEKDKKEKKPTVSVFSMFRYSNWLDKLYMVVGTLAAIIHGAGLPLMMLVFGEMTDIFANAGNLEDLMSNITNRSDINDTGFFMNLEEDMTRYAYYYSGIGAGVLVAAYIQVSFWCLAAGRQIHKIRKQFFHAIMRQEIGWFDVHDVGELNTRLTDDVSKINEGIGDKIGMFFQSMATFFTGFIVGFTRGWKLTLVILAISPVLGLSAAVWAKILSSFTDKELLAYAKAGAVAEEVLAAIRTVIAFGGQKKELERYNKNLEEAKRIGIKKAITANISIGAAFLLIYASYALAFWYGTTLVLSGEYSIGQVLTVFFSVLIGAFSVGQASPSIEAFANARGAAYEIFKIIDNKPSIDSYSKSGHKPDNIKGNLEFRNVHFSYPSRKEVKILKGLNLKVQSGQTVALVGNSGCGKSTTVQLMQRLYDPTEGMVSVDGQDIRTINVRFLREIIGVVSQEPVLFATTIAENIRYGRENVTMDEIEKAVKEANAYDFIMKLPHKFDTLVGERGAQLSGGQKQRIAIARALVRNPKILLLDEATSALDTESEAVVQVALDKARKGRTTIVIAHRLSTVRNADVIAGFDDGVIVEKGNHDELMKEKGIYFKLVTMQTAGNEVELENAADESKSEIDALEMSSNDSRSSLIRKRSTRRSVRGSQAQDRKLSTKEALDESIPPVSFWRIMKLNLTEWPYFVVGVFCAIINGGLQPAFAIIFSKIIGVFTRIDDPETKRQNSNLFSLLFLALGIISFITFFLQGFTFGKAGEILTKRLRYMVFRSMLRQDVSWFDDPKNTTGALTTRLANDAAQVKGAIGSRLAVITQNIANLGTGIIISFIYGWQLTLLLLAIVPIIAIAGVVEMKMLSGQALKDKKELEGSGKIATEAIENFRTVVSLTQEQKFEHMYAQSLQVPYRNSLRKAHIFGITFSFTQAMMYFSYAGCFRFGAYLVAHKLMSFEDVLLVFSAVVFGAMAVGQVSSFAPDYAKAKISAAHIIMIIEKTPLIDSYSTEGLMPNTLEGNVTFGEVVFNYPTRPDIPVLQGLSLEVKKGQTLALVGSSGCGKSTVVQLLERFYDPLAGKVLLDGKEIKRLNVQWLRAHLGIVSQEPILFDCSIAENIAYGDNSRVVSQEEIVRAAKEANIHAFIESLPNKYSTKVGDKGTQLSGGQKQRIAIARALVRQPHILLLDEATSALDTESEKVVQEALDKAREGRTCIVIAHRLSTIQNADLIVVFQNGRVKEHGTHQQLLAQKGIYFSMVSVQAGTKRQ

Consider `CC1(c2cc(NC(=O)c3ccc(C#N)cn3)ccc2F)Cc2ncccc2C(N)=N1` (configuration not stated), for which, at Beta-secretase 1 [1], the IC50 was 4.1 nM. The same compound displayed a pKa in data set [2] of 9.4.

`CC1(c2cc(NC(=O)c3ccc(C#N)cn3)ccc2F)N=C(N)c2ccccc2O1` (configuration not stated) displayed an IC50 at Beta-secretase 1 [3] of 82 nM.

As for `CC1(c2cc(NC(=O)c3ccc(C#N)cn3)ccc2F)Cc2ccncc2C(N)=N1` (configuration not stated), the IC50 amounted to 8.1 nM against Beta-secretase 1 [4] and 1.3 nM at Beta-secretase 1 [1]. On hERG (KCNH2), at 5 µM the inhibition was 83%. For the same compound, the pKa in data set [2] worked out at 9.5.

Consider `CC1(c2cc(NC(=O)c3ccc(C#N)cn3)ccc2F)Cc2cnccc2C(N)=N1` (configuration not stated), for which, at P-gp (MDR1, ABCB1), the efflux ratio came to 37. The IC50 at Beta-secretase 1 [4] stood at 21 nM; on Beta-secretase 1 [1], 1.5 nM. Further, the inhibition at 5 µM at hERG (KCNH2) was 85%. Also, the pKa in [2] amounted to 9.

Take `CC1(c2cc(NC(=O)c3ccc(C#N)cn3)ccc2F)Cc2c(F)cncc2C(N)=N1` (configuration not stated): the efflux ratio on P-gp (MDR1, ABCB1) came out at 13. In addition, the IC50 worked out at 12 nM on Beta-secretase 1 [4] and 0.25 nM on Beta-secretase 1 [1]. Besides, on hERG (KCNH2), the inhibition at 5 µM was found to be 72%. In addition, the pKa in data set [2] stood at 7.6.

For the compound `CC1(c2cc(NC(=O)c3ccc(C#N)cn3)ccc2F)Cc2cccnc2C(N)=N1` (configuration not stated), the values for the IC50 at Beta-secretase 1 [4] and at Beta-secretase 1 [1] were 394 nM and 26 nM, respectively. The pKa in data set [2] is 9.8.

Consider `CC1(c2cc(NC(=O)c3ccc(C#N)cn3)ccc2F)Cc2c(ccnc2F)C(N)=N1` (configuration not stated), for which the IC50 against Beta-secretase 1 [4] worked out at 14 nM; on Beta-secretase 1 [1] it was 0.36 nM.

Regarding `CC1(c2cc(NC(=O)c3ccc(C#N)cn3)ccc2F)Cc2cncc(F)c2C(N)=N1` (configuration not stated), the IC50 on Beta-secretase 1 [4] was found to be 118 nM; on Beta-secretase 1 [1], 11 nM. This compound had an inhibition at 5 µM against hERG (KCNH2) of 92%. The compound further showed a pKa in data set [2] of 7.3.

As to `C[C@@]1(c2cc(NC(=O)c3ccc(C#N)cn3)ccc2F)Cc2c(ccnc2F)C(N)=N1`, in data set [5], the Kp at 24 h came to 0.083. Further, the concentration at 10 h in data set [6] turned out to be 0.56 ng/mL; in data set [24], 64 ng/mL. In addition, the AUC in data set [7] stood at 3890 ng·h/mL; in data set [19], 122 ng·h/mL. On P-gp (MDR1, ABCB1), the efflux ratio was 13. Moreover, the concentration at 7 h in data set [8] was 65 ng/mL. The inhibition in vivo at 1 mg/kg came to 47% in [9] and 49% in [12]. Besides, the fraction unbound came to 0.15 in data set [10] and 0.14 in data set [21]. For the same compound, the Tmax came out at 4.3 h in data set [11] and 4 h in data set [18]. Further, the clearance in data set [13] was determined as 45 mL/min/kg. The remaining at 0.5 h was 22% in [14] and 93% in data set [15]. For the same compound, the half-inhibitory concentration (IC50) against Beta-secretase 1 [4] stood at 9.1 nM; at Beta-secretase 1 [1] it was 0.41 nM. For the same compound, the Vd in data set [16] came out at 14 L/kg. In addition, the concentration at 24 h was 0.52 ng/mL in data set [17] and 47 ng/mL in data set [29]. On hERG (KCNH2), the inhibition at 5 µM worked out at 88%. In data set [20], the concentration at 3 h is 72 ng/mL. Besides, the bioavailability in data set [22] was 33%. The Ratio came out at 3.3 in [23] and 3 in [27]. Moreover, the Cmax in data set [25] was 9 ng/mL; in data set [26], 78 ng/mL. Further, in data set [28], the Kp was 0.28. For the same compound, in data set [30], the Kp at 10 h is 0.07. Besides, in data set [2], the pKa is 8.2.
